Active and inactive are the calls of the source. The rule behind the calls is not given here.
Experiments:
[1] = target: T1, Ectonucleotide pyrophosphatase/phosphodiesterase family member 1 (Homo sapiens, UniProt P22413); assay: Mixed type inhibition of human NPP1 expressed in COS7 cells assessed as production of p-nitrophenol using pnp-TMP as the substrate preincubated for 3 mins before substrate addition measured after 15 mins by Dixon/Cornish Bowden method; type: cell-based, COS-7; details: read-out: Ki(app)
T1 sequence (P22413 whole entry): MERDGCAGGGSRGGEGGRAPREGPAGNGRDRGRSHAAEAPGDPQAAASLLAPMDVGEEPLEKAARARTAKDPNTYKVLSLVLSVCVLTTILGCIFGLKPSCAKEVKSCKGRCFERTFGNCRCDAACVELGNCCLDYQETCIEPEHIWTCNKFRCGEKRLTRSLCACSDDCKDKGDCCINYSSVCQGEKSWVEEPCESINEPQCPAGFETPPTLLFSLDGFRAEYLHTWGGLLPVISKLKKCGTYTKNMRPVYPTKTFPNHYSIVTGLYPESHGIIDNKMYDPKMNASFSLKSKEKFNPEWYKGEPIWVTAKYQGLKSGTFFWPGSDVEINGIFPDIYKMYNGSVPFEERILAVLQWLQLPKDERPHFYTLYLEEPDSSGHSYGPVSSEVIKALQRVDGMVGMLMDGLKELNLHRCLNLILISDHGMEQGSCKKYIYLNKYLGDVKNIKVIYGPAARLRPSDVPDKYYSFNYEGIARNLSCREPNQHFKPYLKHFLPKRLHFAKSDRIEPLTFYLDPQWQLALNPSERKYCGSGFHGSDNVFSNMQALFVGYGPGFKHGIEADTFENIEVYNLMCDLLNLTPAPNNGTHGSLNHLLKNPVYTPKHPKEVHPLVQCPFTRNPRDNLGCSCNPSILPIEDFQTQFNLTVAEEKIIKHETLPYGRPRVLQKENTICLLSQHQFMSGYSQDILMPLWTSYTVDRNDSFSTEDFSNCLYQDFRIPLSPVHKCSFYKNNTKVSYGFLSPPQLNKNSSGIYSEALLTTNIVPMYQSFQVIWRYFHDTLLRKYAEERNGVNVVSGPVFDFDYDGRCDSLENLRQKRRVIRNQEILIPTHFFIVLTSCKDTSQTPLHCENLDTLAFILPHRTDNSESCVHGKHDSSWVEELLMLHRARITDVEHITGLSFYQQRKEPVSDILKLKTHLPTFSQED
Procedure, shortened: (§1)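 Crude protein extract from COS-7 cells transiently transfected with human NPP1 (sonicated, debris cleared at 300g), preincubated 3 min at 37 °C with inhibitor (0, 25, 50, 100 μM) in 1 mM CaCl2, 140 mM NaCl, 5 mM KCl, 50 mM Tris pH 8.5. pnp-TMP (25, 50, 100 μM) added; p-nitrophenol read at 410 nm after 15 min. Ki,app and inhibition type from Dixon and Cornish-Bowden plots, three independent experiments.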

[2] = target: T2, Ectonucleotide pyrophosphatase/phosphodiesterase family member 1 (Homo sapiens) (UniProt P22413); assay: Inhibition of human NPP1 expressed in COS7 cells assessed as production of p-nitrophenol using pnp-TMP as the substrate preincubated at 100 uM for 3 mins before substrate addition measured after 15 mins […]; type: cell-based; details: COS-7
T2 sequence (whole entry): T1 sequence (P22413 whole entry)
Procedure, shortened: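 Crude extracts of COS-7 cells transiently transfected with human NPP1 or NPP3, preincubated 3 min at 37 °C in 1 mM CaCl2, 140 mM NaCl, 5 mM KCl, 50 mM Tris pH 8.5 with analogue at 100 μM. Reaction started with 100 μM pnp-TMP; p-nitrophenol at 410 nm after 15 min. Activity without analogue set as 100%. Mean ± SD of 3−6 experiments in triplicate.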

[3] = target: T3, Ectonucleoside triphosphate diphosphohydrolase 8 (Homo sapiens) (UniProt Q5MY95); assay: Inhibition of human NTPDase8 assessed as amount of inorganic phosphate released using ATP as the substrate preincubated at 100 uM for 3 mins before substrate addition after 15 mins by malachite green reagent method
T3 sequence (whole entry): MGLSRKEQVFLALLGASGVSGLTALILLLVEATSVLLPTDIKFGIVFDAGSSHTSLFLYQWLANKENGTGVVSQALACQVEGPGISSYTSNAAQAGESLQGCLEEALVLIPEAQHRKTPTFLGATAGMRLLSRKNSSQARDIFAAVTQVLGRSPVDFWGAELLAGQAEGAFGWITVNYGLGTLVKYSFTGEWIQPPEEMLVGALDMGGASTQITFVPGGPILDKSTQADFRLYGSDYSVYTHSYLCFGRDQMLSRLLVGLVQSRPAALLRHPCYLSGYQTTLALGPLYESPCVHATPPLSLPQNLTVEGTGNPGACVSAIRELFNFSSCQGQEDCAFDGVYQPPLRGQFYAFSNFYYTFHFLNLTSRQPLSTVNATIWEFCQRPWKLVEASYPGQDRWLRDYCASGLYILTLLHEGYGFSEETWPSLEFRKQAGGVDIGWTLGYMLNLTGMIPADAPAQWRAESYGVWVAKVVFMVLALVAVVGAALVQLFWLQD
Procedure, shortened: (§2)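 Crude extracts of COS-7 cells transiently transfected with human NTPDase1, -2, -3 or -8, preincubated 3 min at 37 °C in Tris-Ringer medium pH 7.4 with analogue (final 100 μM). Started with 100 μM ATP, stopped after 15 min with malachite green; released Pi read at 630 nm. ATP alone set as 100%. Mean ± SD of 3−6 experiments in triplicate.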

[4] = target: T4, Ectonucleoside triphosphate diphosphohydrolase 3 (Homo sapiens) (UniProt O75355); assay: Inhibition of human NTPDase3 assessed as amount of inorganic phosphate released using ATP as the substrate preincubated at 100 uM for 3 mins before substrate addition after 15 mins by malachite green reagent method; procedure, shortened: as §2
T4 sequence (whole entry): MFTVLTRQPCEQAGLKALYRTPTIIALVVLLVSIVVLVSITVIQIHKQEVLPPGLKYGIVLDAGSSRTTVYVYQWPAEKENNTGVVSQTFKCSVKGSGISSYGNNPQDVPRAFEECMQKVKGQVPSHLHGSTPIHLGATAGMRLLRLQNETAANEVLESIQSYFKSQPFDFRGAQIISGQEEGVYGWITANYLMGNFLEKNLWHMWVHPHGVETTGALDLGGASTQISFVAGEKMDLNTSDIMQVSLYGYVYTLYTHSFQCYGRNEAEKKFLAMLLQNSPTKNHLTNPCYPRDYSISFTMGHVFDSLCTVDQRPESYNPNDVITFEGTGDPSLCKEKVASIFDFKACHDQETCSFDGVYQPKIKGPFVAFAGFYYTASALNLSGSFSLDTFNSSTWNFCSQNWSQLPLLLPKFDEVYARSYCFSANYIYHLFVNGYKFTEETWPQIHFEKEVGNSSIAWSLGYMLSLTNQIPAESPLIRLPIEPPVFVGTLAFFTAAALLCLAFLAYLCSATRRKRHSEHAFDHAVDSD

[5] = target: T2, Ectonucleotide pyrophosphatase/phosphodiesterase family member 1 (Homo sapiens); assay: Competitive inhibition of human NPP1 expressed in COS7 cells assessed as production of p-nitrophenol using pnp-TMP as the substrate preincubated at 25 to 100 uM for 3 mins before substrate addition measured after 15 mins by Dixon/Cornish Bowden method; type: cell-based; details: COS-7; procedure, shortened: as §1
[6] = target: T5, Ectonucleoside triphosphate diphosphohydrolase 1 (Homo sapiens) (UniProt P49961); assay: Inhibition of human NTPDase1 assessed as amount of inorganic phosphate released using ATP as the substrate preincubated at 100 uM for 3 mins before substrate addition after 15 mins by malachite green reagent method; procedure, shortened: as §2
T5 sequence (whole entry): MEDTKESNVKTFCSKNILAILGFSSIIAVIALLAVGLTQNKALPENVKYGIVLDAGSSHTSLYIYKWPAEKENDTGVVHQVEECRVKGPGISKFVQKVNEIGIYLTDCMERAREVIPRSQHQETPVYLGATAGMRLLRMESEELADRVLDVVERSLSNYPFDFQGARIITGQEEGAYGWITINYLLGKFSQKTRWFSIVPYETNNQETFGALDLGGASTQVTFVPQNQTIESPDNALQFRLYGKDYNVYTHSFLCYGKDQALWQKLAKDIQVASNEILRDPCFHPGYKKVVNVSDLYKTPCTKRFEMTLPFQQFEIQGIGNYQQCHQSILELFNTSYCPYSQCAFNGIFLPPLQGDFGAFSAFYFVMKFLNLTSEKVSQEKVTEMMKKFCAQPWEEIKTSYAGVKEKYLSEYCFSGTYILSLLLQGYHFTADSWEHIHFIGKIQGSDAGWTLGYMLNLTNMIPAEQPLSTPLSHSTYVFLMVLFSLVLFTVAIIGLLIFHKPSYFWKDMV

Work on `B[P@@](=O)(OC[C@H]1O[C@@H](n2cnc3c(N)ncnc32)[C@H](O)[C@@H]1O)OP(=O)(O)C(Cl)(Cl)P(=O)(O)O` yielded a Ki [1] of 18 µM, an inhibition [2] of 90% and an inhibition [3] of 30%. The inhibition [4] was 50%, the inhibition [5] was “Active” and the inhibition [6] was 50%.

From ChEMBL document CHEMBL3085721, “Nonhydrolyzable ATP analogues as selective inhibitors of human NPP1: a combined computational/experimental study” (J Med Chem, 2013)
